From ChEMBL document CHEMBL3758168, “Hybrid triazoles: Design and synthesis as potential dual inhibitor of growth and efflux inhibition in tuberculosis” (Eur J Med Chem, 2016) come the findings set out here.

Assay [1] concerns Mycolicibacterium smegmatis. Put plainly: Anti-tubercular activity against Mycobacterium smegmatis MC2 155 ATCC 700084 after 3 days by microdilution method. The assay is classed as functional. The settings on record: MC2 155 ATCC 700084, 72 h. A digest of the protocol: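 M. smegmatis mc2155 grown in MB7H9 + 10% OADC at 37 °C with shaking to OD600 0.8. Inoculum set to 0.5 McFarland, diluted 1:100, and mixed 1:1 with two-fold serial dilutions in MB7H9. Plates incubated 3 days at 37 °C with growth and sterility controls. MIC taken as the lowest concentration with no visible growth.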

The nature of assay [2]: Cytotoxicity against human MDM assessed as cell viability after 3 days by Alamar blue dye-based fluorocytometric analysis relative to control. The conditions noted are these: 72 h. Background: The colour change of resazurin is a common sign of viable cells or microbes.
Assay [3] deals with Mycobacterium tuberculosis. Put plainly: Anti-tubercular activity against Mycobacterium tuberculosis H37Rv ATCC 27294T after 7 days by mircodilution method. The conditions noted are these: 168 h. The format is functional. In short, it runs like this: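 H37Rv grown static in MB7H9 + 10% OADC at 37 °C to OD600 0.8, then diluted to about 10^5 cells/ml. Mixed 1:1 with two-fold serial dilutions in MB7H9/OADC and incubated 7 days at 37 °C. MTT added to final 2.5% and plates incubated overnight. MIC is the lowest concentration with no colour change. Run in triplicate.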

SMILES strings stand for the structures. Converted amounts (≈) assume the structure as drawn.

For orientation: MIC means the lowest concentration found to suppress growth. A low value points to a more susceptible organism. One may read the IC50 as the concentration that inhibits the measured activity by half.

In assay [1], `O=C(CCl)Nn1c(S)nnc1COc1ccccc1C1=NOC(c2ccc(Cl)cc2Cl)C1` (stereo unspecified) displayed a minimum inhibitory concentration (MIC) of 16 µg/mL (≈ 31.2 µM). Besides, in assay [2], the IC50 worked out at 3.2 µg/mL (≈ 6.24 µM).
The molecule `O=C(CCl)Nn1c(COc2ccccc2C2=NOC(c3ccc(Cl)cc3Cl)C2)nnc1Sc1ccccc1` (stereo unspecified) had an MIC in assay [1] of 128 µg/mL (≈ 217 µM).
Regarding `CC(=O)Nn1c(S)nnc1COc1ccccc1C1=NOC(c2ccc(Cl)cc2Cl)C1` (stereo unspecified), the minimal inhibitory concentration (MIC) in assay [1] was 8 µg/mL (≈ 16.7 µM). Further, the IC50 in assay [2] turned out to be 1.3 µg/mL (≈ 2.72 µM).
`CCCCSc1nnc(COc2ccccc2C2=NOC(c3ccc(Cl)cc3Cl)C2)n1NC(=O)CCl` (stereo unspecified): it took 32 µg/mL (≈ 56.2 µM) to inhibit growth in assay [1] (MIC). Also, the 50% inhibitory concentration (IC50) in assay [2] was 2.8 µg/mL (≈ 4.92 µM).
In turn, `CCOC(=O)CSc1nnc(COc2ccccc2C2=NOC(c3ccc(Cl)cc3Cl)C2)n1NC(C)=O` (stereo unspecified) had a minimum inhibitory concentration (MIC) in assay [1] of more than 64 µg/mL.
In turn, `C=CCSc1nnc(COc2ccccc2C2=NOC(c3ccc(Cl)cc3Cl)C2)n1NC(=O)c1ccccc1` (stereo unspecified) came in with a minimal inhibitory concentration (MIC) in assay [1] of 128 µg/mL (≈ 221 µM).
Still for that read-out and setting: the same measure for `C=CCSc1nnc(COc2ccccc2C2=NOC(c3ccc(Cl)cc3Cl)C2)n1NC(=O)CCl` (stereo unspecified): 256 µg/mL (≈ 463 µM); for `C/C=C/Sc1nnc(COc2ccccc2C2=NOC(c3ccc(Cl)cc3Cl)C2)n1NC(C)=O` (stereo unspecified): 512 µg/mL (≈ 988 µM).
`CSc1nnc(COc2ccccc2C2=NOC(c3ccc(Cl)cc3Cl)C2)n1NC(=O)c1ccccc1` (stereo unspecified): the MIC in assay [1] was 32 µg/mL (≈ 57.7 µM). In addition, the 50% inhibitory concentration (IC50) in assay [2] was 2.2 µg/mL (≈ 3.97 µM).
For the molecule `C/C=C/Sc1nnc(COc2ccccc2C2=NOC(c3ccc(Cl)cc3Cl)C2)n1NC(=O)c1ccccc1` (stereo unspecified), inhibition of growth in assay [1] (MIC) required 128 µg/mL (≈ 221 µM).
Same read-out and setting: the value for `CC(=O)Nn1c(COc2ccccc2C2=NOC(c3ccc(Cl)cc3Cl)C2)nnc1SCC(C)C` (stereo unspecified) was more than 256 µg/mL.
The molecule `CSc1nnc(COc2ccccc2C2=NOC(c3ccc(Cl)cc3Cl)C2)n1NC(=O)CCl` (stereo unspecified) returned a minimal inhibitory concentration (MIC) in assay [1] of 32 µg/mL (≈ 60.7 µM). Further, in assay [2], the concentration for half-maximal inhibition (IC50) is 2.7 µg/mL (≈ 5.12 µM).
Molecule `CC(C)CSc1nnc(COc2ccccc2C2=NOC(c3ccc(Cl)cc3Cl)C2)n1NC(=O)CCl` (stereo unspecified) gave an MIC in assay [1] of 1020 µg/mL (≈ 1800 µM).
As for `CCCCSc1nnc(COc2ccccc2C2=NOC(c3ccc(Cl)cc3Cl)C2)n1NC(C)=O` (stereo unspecified), inhibition of growth in assay [1] (MIC) required 32 µg/mL (≈ 59.9 µM). Moreover, the half-maximal inhibitory concentration (IC50) in assay [2] is 2.6 µg/mL (≈ 4.86 µM).
With `NNC(=O)c1ccncc1` [ISONIAZID], in assay [3], the lowest concentration to inhibit growth (MIC) was 0.1 µg/mL (≈ 0.729 µM).
`Nn1c(S)nnc1COc1ccccc1C1=NOC(c2ccc(Cl)cc2Cl)C1` (stereo unspecified) displayed an MIC in assay [1] of 2 µg/mL (≈ 4.58 µM). For the same molecule, in assay [2], the IC50 was found to be 87.3 µg/mL (≈ 200 µM).
The matching figures for `CSc1nnc(COc2ccccc2C2=NOC(c3ccc(Cl)cc3Cl)C2)n1NC(C)=O` (stereo unspecified): 32 µg/mL (≈ 65 µM) and 2.7 µg/mL (≈ 5.48 µM).
The corresponding values for `CCCCSc1nnc(COc2ccccc2C2=NOC(c3ccc(Cl)cc3Cl)C2)n1NC(=O)c1ccccc1` (stereo unspecified) are 64 µg/mL (≈ 107 µM) and 2.5 µg/mL (≈ 4.19 µM).
Consider `CCOC(=O)CSc1nnc(COc2ccccc2C2=NOC(c3ccc(Cl)cc3Cl)C2)n1NC(=O)CCl` (stereo unspecified), for which, in assay [1], the MIC was found to be 128 µg/mL (≈ 214 µM).
On the same count and under the same terms, the same measure for `CCOC(=O)CC(=O)CSc1nnc(COc2ccccc2C2=NOC(c3ccc(Cl)cc3Cl)C2)n1NC(C)=O` (stereo unspecified): 512 µg/mL (≈ 844 µM).
As for `NCC[C@H](O)C(=O)N[C@@H]1C[C@H](N)[C@@H](O[C@H]2O[C@H](CN)[C@@H](O)[C@H](O)[C@H]2O)[C@H](O)[C@H]1O[C@H]1O[C@H](CO)[C@@H](O)[C@H](N)[C@H]1O` [AMIKACIN], in assay [3], the MIC came to 2 µg/mL (≈ 3.42 µM).
As to `C/C=C/Sc1nnc(COc2ccccc2C2=NOC(c3ccc(Cl)cc3Cl)C2)n1NC(=O)CCl` (stereo unspecified), in assay [1], the minimum inhibitory concentration (MIC) is more than 512 µg/mL.
The same measure, in the same setting: the value for `CCOC(=O)CSc1nnc(COc2ccccc2C2=NOC(c3ccc(Cl)cc3Cl)C2)n1NC(=O)c1ccccc1` (stereo unspecified) was 64 µg/mL (≈ 102 µM).
On to `CCSc1nnc(COc2ccccc2C2=NOC(c3ccc(Cl)cc3Cl)C2)n1NC(=O)c1ccccc1` (stereo unspecified), for which the MIC in assay [1] was determined as 4 µg/mL (≈ 7.04 µM). For the same molecule, the 50% inhibitory concentration (IC50) in assay [2] came to 1.8 µg/mL (≈ 3.17 µM).
Molecule `CC(C)CSc1nnc(COc2ccccc2C2=NOC(c3ccc(Cl)cc3Cl)C2)n1NC(=O)c1ccccc1` (stereo unspecified) gave an MIC in assay [1] of 512 µg/mL (≈ 858 µM).
Regarding `C=CCSc1nnc(COc2ccccc2C2=NOC(c3ccc(Cl)cc3Cl)C2)n1NC(C)=O` (stereo unspecified), the MIC in assay [1] turned out to be 256 µg/mL (≈ 494 µM).
`CCSc1nnc(COc2ccccc2C2=NOC(c3ccc(Cl)cc3Cl)C2)n1NC(=O)CCl` (stereo unspecified) displayed an MIC in assay [1] of 512 µg/mL (≈ 947 µM).
On to `CC[n+]1c(-c2ccccc2)c2cc(N)ccc2c2ccc(N)cc21.[Br-]` [HOMIDIUM BROMIDE], for which the minimal inhibitory concentration (MIC) in assay [3] was determined as 12.5 µg/mL.
On to `CCOC(=O)CC(=O)CSc1nnc(COc2ccccc2C2=NOC(c3ccc(Cl)cc3Cl)C2)n1NC(=O)c1ccccc1` (stereo unspecified), for which, in assay [1], the MIC turned out to be 512 µg/mL (≈ 766 µM).
As for `CC(=O)Nn1c(COc2ccccc2C2=NOC(c3ccc(Cl)cc3Cl)C2)nnc1Sc1ccccc1` (stereo unspecified), in assay [1], the minimum inhibitory concentration (MIC) was more than 512 µg/mL.
Still for that read-out and setting: the same measure for `CCOC(=O)CC(=O)CSc1nnc(COc2ccccc2C2=NOC(c3ccc(Cl)cc3Cl)C2)n1NC(=O)CCl` (stereo unspecified): 128 µg/mL (≈ 200 µM).
As for `O=C(Nn1c(S)nnc1COc1ccccc1C1=NOC(c2ccc(Cl)cc2Cl)C1)c1ccccc1` (stereo unspecified), in assay [1], 32 µg/mL (≈ 59.2 µM) was the least that counted as inhibitory (MIC). Moreover, the IC50 in assay [2] came to 1.7 µg/mL (≈ 3.15 µM).
With `O=C(Nn1c(COc2ccccc2C2=NOC(c3ccc(Cl)cc3Cl)C2)nnc1Sc1ccccc1)c1ccccc1` (stereo unspecified), the minimum inhibitory concentration (MIC) in assay [1] stood at 256 µg/mL (≈ 415 µM).
In assay [3], `CO[C@H]1/C=C/O[C@@]2(C)Oc3c(C)c(O)c4c(O)c(c(/C=N/N5CCN(C)CC5)c(O)c4c3C2=O)NC(=O)/C(C)=C\C=C\[C@H](C)[C@H](O)[C@@H](C)[C@@H](O)[C@@H](C)[C@H](OC(C)=O)[C@@H]1C` [RIFAMPIN] gave an MIC of 1 µg/mL (≈ 1.22 µM).
Still for that read-out and setting: the same measure for `CC1COc2c(N3CCN(C)CC3)c(F)cc3c(=O)c(C(=O)O)cn1c23` (stereo unspecified) [OFLOXACIN]: 2 µg/mL (≈ 5.53 µM).
